Assay results from ChEMBL document CHEMBL1134850, “Biphenyl derivatives as novel dual NK(1)/NK(2)-receptor antagonists” (Bioorg Med Chem Lett, 2002).

target: T1, Substance-K receptor (Homo sapiens, UniProt P21452); test: Binding affinity by measuring the inhibition of 125 I-NKA binding to transfected CHO cells expressing human recombinant Tachykinin receptor 2; assay type: cell-based
T1 sequence (P21452 whole entry): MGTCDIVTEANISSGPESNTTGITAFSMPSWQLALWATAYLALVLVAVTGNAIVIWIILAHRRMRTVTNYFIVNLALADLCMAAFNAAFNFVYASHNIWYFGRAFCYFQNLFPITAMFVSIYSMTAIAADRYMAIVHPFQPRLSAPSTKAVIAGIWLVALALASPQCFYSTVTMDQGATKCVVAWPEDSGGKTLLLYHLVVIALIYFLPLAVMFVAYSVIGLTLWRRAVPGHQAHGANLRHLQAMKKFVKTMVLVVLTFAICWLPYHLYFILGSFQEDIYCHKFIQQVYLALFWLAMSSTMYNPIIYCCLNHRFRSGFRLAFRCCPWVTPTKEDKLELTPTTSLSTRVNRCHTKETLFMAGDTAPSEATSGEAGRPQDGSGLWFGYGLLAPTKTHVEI
In short: (§1)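 Whole hNK2-transfected CHO cells (3 × 10⁵ per well) incubated 20 min at room temperature in 20 mM HEPES pH 7.4 with 2 mM MnSO₄ and 6 mM MgCl₂, 0.05 nM ¹²⁵I-NKA and varying test concentrations. Nonspecific binding defined with 50 nM NKA. Free ligand removed by rapid filtration, four ice-cold Tricine washes, filter-bound radioactivity by scintillation counting; triplicate samples.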

| IC50 [nM] | SMILES |
| --- | --- |
| 28 | CN(C(=O)c1cc(C(F)(F)F)cc(C(F)(F)F)c1)c1cc(C(=O)N[C@@H]2CCCCNC2=O)ccc1-c1ccc(F)cc1 |
| 70 | CN(C(=O)c1cc(C(F)(F)F)cc(C(F)(F)F)c1)c1cc(C(=O)N[C@@H]2CCCCNC2=O)ccc1-c1ccc(Cl)cc1 |
| 560 | CN(C(=O)c1cc(C(F)(F)F)cc(C(F)(F)F)c1)c1cc(C(=O)NC2CCCCNC2=O)ccc1-c1ccccc1 (centres undefined) |
| 168 | CN(C(=O)c1cc(C(F)(F)F)cc(C(F)(F)F)c1)c1cc(C(=O)NC2CCCCC2)ccc1-c1ccc(F)cc1 |
| > 1000 | CN(C(=O)c1ccccc1)c1cc(C(=O)NC2CCCCC2)ccc1-c1ccc(F)cc1 |
| 43 | CN(C(=O)c1cc(C(F)(F)F)cc(C(F)(F)F)c1)c1cc(C(=O)N[C@@H]2CCCCNC2=O)ccc1-c1ccc(Cl)c(Cl)c1 |
| 181 | Cc1ccc(-c2ccc(C(=O)N[C@@H]3CCCCNC3=O)cc2N(C)C(=O)c2cc(C(F)(F)F)cc(C(F)(F)F)c2)cc1 |

target: T1, Substance-K receptor; test: Binding affinity was determined by measuring the inhibition of 125 I-NKA binding to transfected CHO cells expressing human recombinant Tachykinin receptor 2; assay type: cell-based; in short: as §1

| IC50 [nM] | SMILES |
| --- | --- |
| 108 | CN(C)CCCNC(=O)c1ccc(-c2ccc(Cl)cc2)c(N(C)C(=O)c2cc(C(F)(F)F)cc(C(F)(F)F)c2)c1 |
| 162 | COc1cc(C(=O)N(C)c2cc(C(=O)N[C@@H]3CCCCNC3=O)ccc2-c2ccc(Cl)cc2)cc(OC)c1OC |
| 500 | CN(C)C(=O)c1ccc(-c2ccc(Cl)cc2)c(N(C)C(=O)c2cc(C(F)(F)F)cc(C(F)(F)F)c2)c1 |
| 51 | CN(C(=O)c1cc(C(F)(F)F)cc(C(F)(F)F)c1)c1cc(C(=O)NC2CCCCC2)ccc1-c1ccc(Cl)cc1 |
| > 1000 | COc1cc(C(=O)Nc2cc(C(=O)NC3CCCCNC3=O)ccc2-c2ccc(Cl)cc2)cc(OC)c1OC (centres undefined) |
| > 1000 | CN(O)C(=O)c1ccc(-c2ccc(Cl)cc2)c(N(C)C(=O)c2cc(C(F)(F)F)cc(C(F)(F)F)c2)c1 |

| SMILES | IC50 [nM] |
| --- | --- |
| COc1cc(C(=O)Nc2cc(C(=O)NC3CCCCC3)ccc2-c2ccc(Cl)cc2)cc(OC)c1OC | 30 |
